STAT3 activator – IL-6 driven STAT3 reporter potentiators, primary screen, U3A cells, luciferase, luminescence, MLSCN library; 190,000 tested, 0.91% active; IL-6 STAT3-luciferase reporter; 100% = signal with IL-6 EC80 alone; activation (% of control), % at 5.6 µM; AID 871, 2007;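 active = activation above the screen-wide mean of compound activation plus 3 SD, cut at about 130% in these data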
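Material: STAT3-luciferase reporter U3A cells; Probe or stimulus: IL-6 (33 ng/mL); Incubation: compound pre-incubation 1 h before IL-6, then 6 h stimulation at 37 °C; Technique: luminescence from STAT3-driven luciferase reporter; Evaluation: % activation versus median of IL-6-stimulated wells; Controls: IL-6-only high control.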
Thrombin inh – human alpha-thrombin inhibitors, primary screen, counter-screen for coagulation protease inhibitor project, biochemical, 1536-well, fluorogenic AMC substrate. Prothrombin (Homo sapiens), P00734. Boc-VPR-AMC fluorogenic substrate cleavage. inhibition, % at 5 µM. 220,000 tested, 0.26% active;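 active = inhibition at or above 40%; inactive = inhibition below 40%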
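Material: human alpha-thrombin protein. Incubation: reaction at ambient temperature. Technique: fluorescence of released AMC, ex 355 nm, em 460 nm. Control set: no-compound enzyme wells and no-enzyme blanks. Also added: Boc-VPR-AMC substrate, 15 µM final. Buffer or medium: pH 7.5 Tris (50 mM) with NaCl 150 mM, Tween 20 0.05%.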
FXIIa inh – human FXIIa protease inhibitors, primary screen, biochemical, 1536-well; inhibition, % at 5 µM; 220,000 tested, 0.3% active; purified FXIIa, Boc-QGR-AMC fluorogenic substrate, 2 h; in the data active = inhibition above about 40%
FXIa inh 1536 – human FXIa protease inhibitors, primary screen, biochemical, 1536-well; Coagulation factor XI (Homo sapiens), P03951; purified FXIa, Boc-Glu-Ala-Arg-AMC fluorogenic substrate; inhibition, % at 5 µM; 220,000 tested, 0.14% active; AID 798, 2007;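 active = inhibition of at least 40%; inactive = inhibition below 40%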;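 note: fluorescence of freed AMC excited at 355 nm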
KLK5 inh – human KLK5 protease inhibitors, primary screen, biochemical, 1536-well; Kallikrein-5 (Homo sapiens), Q9Y337; recombinant hK5, fluorogenic AMC substrate cleavage; inhibition, % at 5 µM; 210,000 tested, 0.59% active; AID 873, 2007;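 active = inhibition of 40% or more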
Target sequence (Q9Y337 67-293 limits assumed): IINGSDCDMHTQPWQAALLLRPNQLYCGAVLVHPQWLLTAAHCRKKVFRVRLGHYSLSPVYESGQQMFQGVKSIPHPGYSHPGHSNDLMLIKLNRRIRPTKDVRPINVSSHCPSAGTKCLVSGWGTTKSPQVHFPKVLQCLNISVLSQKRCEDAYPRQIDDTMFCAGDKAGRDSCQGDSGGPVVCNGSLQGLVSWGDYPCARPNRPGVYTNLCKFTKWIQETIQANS
AHR activator – AHR activators, primary screen, cell-based, luminescence, luciferase reporter, human | AHR-responsive luciferase reporter cells | 320,000 tested, 2.5% active | activation, % at 5 µM | Aryl hydrocarbon receptor (Homo sapiens), P35869; in the data active = activation above about 47%
A number is an active result; n = inactive; x = no result shown. In the library only some 3.5% were active in any assay of this set; here they are far more common.

SMILES	STAT3 activator	Thrombin inh	FXIIa inh	FXIa inh 1536	KLK5 inh	AHR activator
Cc1c(NS(=O)(=O)c2cc(C(=O)N(C)Cc3ccccc3)ccc2Cl)c(=O)n(-c2ccccc2)n1C	x	x	x	x	x	n
CCn1nc(C)c(/C=N/NC(=O)Cn2nccc2C)c1C	n	n	n	n	n	n
COC(=O)C1=C2c3[nH]c4ccccc4c3CCN2C(=O)CC1	x	x	x	x	x	54
CC(=O)OC(/C(O)=C(\C#N)c1nc2ccccc2[nH]1)c1ccccc1 (stereo unspecified)	n	n	n	n	n	49
CNC(=O)c1sc(-c2ccccn2)nc1C	n	n	n	n	n	n
Cn1ccsc1=NC(=O)c1ccc(Cl)c([N+](=O)[O-])c1	x	x	x	x	x	68.0
COc1ccc(CN2CCN(S(=O)(=O)c3ccccc3)CC2)c(OC)c1	n	n	n	n	n	52
COc1cccc(-c2nn(-c3ccccc3)cc2CN(C)C(C)c2ccon2)c1 (stereo unspecified)	n	n	n	n	45.9	67.8
Cn1c(C(=O)NC2CCCCCC2)cc2c(=O)n(C)c3ccccc3c21	n	n	n	n	n	51.0
Cc1ccc(S(=O)(=O)N2CCOCC2)cc1C(=O)NCc1cn2ccsc2n1	n	n	n	n	n	n
CC(=O)Nc1ccc(S(=O)(=O)N2CCN(CC(=O)N3CCOCC3)CC2)cc1	x	n	n	n	n	n
CC(=O)n1cc([C@@H]2C=C(C(=O)Nc3ccccc3)O[C@H](OCc3ccc(CO)cc3)C2)c2ccccc21	x	n	n	n	n	n
O=c1[nH]c(CS(=O)(=O)c2ccccc2)nc2ccccc12	n	n	n	n	n	74.0
OC[C@@H](O)[C@H](O)C(/C=N/Nc1ccccc1)=N\Nc1ccccc1	x	n	n	n	n	n
CC(NC(=O)c1ccco1)C(=O)OC(C)C(=O)NCc1ccccc1 (stereo unspecified)	n	n	n	n	41	n
c1ccc(-c2nc3ccccn3c2NCc2ccc3c(c2)OCO3)cc1	n	n	n	n	n	70
O=C(CSc1n[nH]c(-c2ccco2)n1)Nc1sc2c(c1C(=O)Nc1ccccc1)CCCC2	n	n	n	n	n	48
CCCc1c(C(=O)N/N=C/c2sccc2C)nnn1-c1nonc1N	x	x	x	x	x	n
COc1cccc2[nH]c3c(N4CCN(Cc5ccc6c(c5)OCO6)CC4)ncnc3c12	n	n	n	n	n	73
O=C(c1ccc(N2CCCCC2)c([N+](=O)[O-])c1)N(c1ccccn1)c1ccccn1	n	42.6	n	n	n	n
NNc1nc(-c2ccccc2)nc(-c2ccccc2)c1Br	x	x	x	x	x	n
O=C(c1ccc(CS(=O)Cc2ccccc2Cl)o1)N1CCN(c2ccccn2)CC1 (stereo unspecified)	x	x	x	x	x	n
CC1=C(C(=O)Nc2ccccc2)C(c2coc3ccccc3c2=O)C2=C(CCCC2=O)N1 (stereo unspecified)	n	n	n	n	n	n
CCN(CC)c1ccc(/C=C(/C#N)c2nc3ccccc3[nH]2)c(OC(C)C)c1	n	n	n	n	n	n
O=C(Nc1ccccc1F)C1CCCC1	x	x	x	x	x	n
SMILES	STAT3 activator	Thrombin inh	FXIIa inh	FXIa inh 1536	KLK5 inh	AHR activator
COc1ccccc1-c1nn2c(C3COc4ccccc4O3)nnc2s1 (stereo unspecified)	133	n	n	n	n	n
Cn1cc(CNC(=O)Nc2ccc3c(c2)OCO3)cn1	n	n	n	n	n	n
CC(C)(C)C(=O)NCCN1CCN(C(=O)C(C)(C)C)CC1	n	n	n	n	n	n
Cn1cccc1/C=N\NC(=O)C1COc2ccc(C(C)(C)C)cc2O1 (stereo unspecified)	x	x	x	x	x	n
Nc1c(C(=O)N/N=C/c2ccc(F)cc2)oc2nc(-c3ccccc3)cc(-c3ccco3)c12	x	n	n	n	n	56.9
O=C(CSc1ncn[nH]1)c1cc2ccccc2o1	n	n	n	n	n	n
O=Cc1ccc(OCC(=O)Nc2ccccc2C(F)(F)F)cc1	n	n	64	n	n	n
C=CCn1c(SCC(=O)N2CCN(c3ccccc3)CC2)nc2c([nH]c3ccccc32)c1=O	x	x	x	x	x	66
O=S(=O)(Nc1nc(-c2sccc2Cl)cs1)c1cc(Cl)ccc1Cl	n	n	n	n	n	n
Cc1ccc(/C=N/NC(=O)c2cccc3ccccc23)o1	x	x	x	x	x	n
Cc1ccc(/C=N/NC(=O)c2c[nH]c3ccccc23)s1	n	n	n	n	n	50.5
Cc1cc(NC(=O)CSc2nc3ccccc3c(=O)n2C(C)c2ccccc2)no1 (stereo unspecified)	134.5	n	n	n	n	n
